Values after ≈ are worked out from the molar mass of the structure shown. Active and inactive are the calls of the source. The rule behind the calls is not given here.
Tests used:
[1] = Metabolic stability in CD-1 mouse liver microsomes assessed as half-life incubated for 60 mins by LC-MS/MS analysis; type: ADME, Microsome; conditions: 1 h
Outline: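 Half-life measured in CD-1 mouse liver microsomes with NADPH over a 60 min exposure.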

[2] = Oral bioavailability in female CD-1 mouse at 11 mg/kg measured after 12 hrs by LC-MS/MS analysis; type: ADME, organism-based; conditions: in vivo
Outline: (§1)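 Female CD-1 mice (n = 3/group) received one bolus of 11 mg/kg (actual dose; 10 mg/kg intended) IV or PO. Plasma was sampled at six time points over 12 h, and brain homogenate was taken at the 12 h end point. […] Mean ± SD.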

[3] = Toxicity in female CD-1 mouse infected with Naegleria fowleri Nf69 (ATCC 30215) trophozoites assessed as adverse effect at 50 mg/kg, ip pre-infected for 48 hrs from day 0 followed by single bolus compound administration from day 2 to day 6 and measured on day 14 post-infection; type: organism-based; conditions: in vivo, 312 h, time 13 day
[4] = Drug concentration in female CD-1 mouse brain at 11 mg/kg, iv measured after 12 hrs by LC-MS/MS analysis; type: ADME, organism-based; conditions: read-out: Ct; outline: as §1
[5] = AUCinfinity in female CD-1 mouse at 11 mg/kg, iv measured after 12 hrs by LC-MS/MS analysis; type: ADME, organism-based; conditions: in vivo; outline: as §1
[6] = Drug concentration in female CD-1 mouse plasma at 11 mg/kg, iv measured after 8 hrs by LC-MS/MS analysis; type: ADME, organism-based; outline: as §1
[7] = Drug concentration in female CD-1 mouse plasma at 11 mg/kg, iv measured after 2 hrs by LC-MS/MS analysis; type: ADME, organism-based; outline: as §1
[8] = Drug concentration in female CD-1 mouse plasma at 11 mg/kg, iv measured after 12 hrs by LC-MS/MS analysis; type: ADME, organism-based; outline: as §1
Naegleria fowleri [9] = experiment: Anti-ameobic activity against Naegleria fowleri Nf69 (ATCC 30215) trophozoites infected in female CD-1 mouse model assessed as median survival day at 11 mg/kg, ip pre-infected for 48 hrs from day 0 followed by twice daily compound administration from day 2 to day 6 and measured on day 14 post-infection (reference value: 5.4 day ); type: functional; conditions: time 13 day
Outline: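 Female CD-1 mice (n = 6/group) were infected intranasally with Nf69 trophozoites on day 0. After a 48 h establishment period, they received IP dosing at 11 mg/kg twice daily for 5 days. Infected controls received vehicle only. The study lasted 14 days, with Kaplan–Meier survival, and the brains of survivors were cultured for viable amoeba.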

[10] = Half-life in female CD-1 mouse at 11 mg/kg, iv measured after 12 hrs by LC-MS/MS analysis; type: ADME, organism-based; conditions: in vivo; outline: as §1
[11] = Drug concentration in female CD-1 mouse brain at 44 mg/kg, ip measured after 4 hrs by LC-MS/MS analysis; type: ADME, organism-based; conditions: read-out: Ct
Outline: (§2)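 Female CD-1 mice (n = 3/group) received one intraperitoneal bolus of 44 mg/kg (actual dose; 50 mg/kg intended). Plasma was sampled at 2 and 4 h and brain homogenate at 4 h. Brain-to-plasma ratio = brain over plasma concentration at 4 h. Mean ± SD.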

SH-SY5Y = experiment: Cytotoxicity against human SH-SY5Y cells assessed as reduction in cell viability incubated for 72 hrs by CellTiter-Glo assay; type: toxicity, cell-based; conditions: sh-sy5y, 72 h
Outline: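 SH-SY5Y cells at 2000 per well attached overnight at 37 °C. Compound from 20 mM DMSO stocks was added in triplicate as a dose series starting at 20 μM, with doxorubicin as positive control.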

[12] = Drug concentration in female CD-1 mouse plasma at 11 mg/kg, po measured after 8 hrs by LC-MS/MS analysis; type: ADME, organism-based; outline: as §1
[13] = Kinetic solubility of compound at pH 7.4 incubated for 24 hrs by HPLC analysis; type: physicochemical; conditions: buffer, pH 7.4, read-out: Kinetic_solubility
[14] = Drug concentration in female CD-1 mouse plasma at 11 mg/kg, iv measured after 4 hrs by LC-MS/MS analysis; type: ADME, organism-based; outline: as §1
[15] = Drug concentration in female CD-1 mouse plasma at 11 mg/kg, iv measured after 0.5 hrs by LC-MS/MS analysis; type: ADME, organism-based; outline: as §1
[16] = Protein binding in CD-1 mouse plasma incubated for 4 hrs by equilibrium dialysis based LC-MS/MS analysis; type: ADME, cell-free; conditions: mouse, 4 h
[17] = Drug concentration in female CD-1 mouse plasma at 11 mg/kg, po measured after 12 hrs by LC-MS/MS analysis; type: ADME, organism-based; outline: as §1
[18] = Drug concentration in female CD-1 mouse brain at 11 mg/kg, po measured after 12 hrs by LC-MS/MS analysis; type: ADME, organism-based; conditions: read-out: Ct; outline: as §1
Naegleria fowleri [19] = experiment: Anti-ameobic activity against Naegleria fowleri Nf69 (ATCC 30215) trophozoites assessed as inhibition of amoeba growth incubated for 48 hrs by CellTiter-Glo assay; type: functional, organism-based; conditions: Naegleria fowleri, Nf69 (ATCC 30215), 48 h
Outline: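 Axenic Nf69 trophozoites were seeded at 1 × 10^4 cells/mL in Nelson's complete medium with 10% heat-inactivated FBS. Compound was added at 20 to 0.375 μM (lower ranges for very potent compounds), with vehicle controls, for 48 h at 37 °C and 5% CO2. CellTiter-Glo luminescence gave % growth inhibition versus controls, and triplicate means were fitted to dose–response curves for EC50.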

[20] = Ratio of drug concentration in female CD-1 mouse brain to plasma at 44 mg/kg, ip measured after 4 hrs by LC-MS/MS analysis; type: ADME, organism-based; outline: as §2
[21] = Drug concentration in female CD-1 mouse plasma at 11 mg/kg, po measured after 2 hrs by LC-MS/MS analysis; type: ADME, organism-based; outline: as §1
Naegleria fowleri [22] = experiment: Anti-ameobic activity against Naegleria fowleri Nf69 (ATCC 30215) trophozoites infected in female CD-1 mouse model assessed as reduction in infection at 11 mg/kg, ip pre-infected for 48 hrs from day 0 followed by twice daily compound administration from day 2 to day 6 and […]; type: functional, organism-based; conditions: time 6.0 day
[23] = Selectivity index, ratio of CC50 for cytotoxicity against human SH-SY5Y cells to EC50 for anti-amoebic activity against Naegleria fowleri Nf69 (ATCC 30215) assessed as inhibition of amoeba growth; type: toxicity, cell-based; conditions: SH-SY5Y cells, read-out: Ratio CC50/EC50
[24] = Half-life in female CD-1 mouse at 11 mg/kg, po measured after 12 hrs by LC-MS/MS analysis; type: ADME, organism-based; conditions: in vivo; outline: as §1
[25] = Metabolic stability in human liver microsomes assessed as half-life; type: ADME, Microsome
[26] = Drug concentration in CD-1 mouse brain infected with Naegleria fowleri Nf69 (ATCC 30215) trophozoites assessed as adverse effect at 50 mg/kg, ip pre-infected for 48 hrs from day 0 followed by single bolus compound administration from day 2 to day 6 and measured on day 14 post-infection; type: ADME, organism-based; conditions: time 13 day, read-out: Ct
[27] = AUCinfinity in female CD-1 mouse at 11 mg/kg, po measured after 12 hrs by LC-MS/MS analysis; type: ADME, organism-based; conditions: in vivo; outline: as §1
[28] = Drug concentration in female CD-1 mouse plasma at 44 mg/kg, ip measured after 2 hrs by LC-MS/MS analysis; type: ADME, organism-based; outline: as §2
[29] = Drug concentration in female CD-1 mouse plasma at 11 mg/kg, po measured after 0.5 hrs by LC-MS/MS analysis; type: ADME, organism-based; outline: as §1
[30] = Volume of distribution in female CD-1 mouse at 11 mg/kg, iv measured after 12 hrs by LC-MS/MS analysis; type: ADME, organism-based; conditions: in vivo; outline: as §1
Naegleria fowleri [31] = experiment: Anti-ameobic activity against Naegleria fowleri TY (ATCC 30107) trophozoites assessed as inhibition of amoeba growth incubated for 48 hrs by CellTiter-Glo assay; type: functional, organism-based
Outline: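 TY strain (ATCC 30107) trophozoites, seeded at 1 × 10^4 cells/mL, were exposed 48 h (37 °C, 5% CO2) to vehicle or compound, with concentrations initially 20 to 0.375 μM. CellTiter-Glo luminescence gave % growth inhibition versus controls. EC50 was fit from triplicate runs (n = 3, ± SEM).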

[32] = Drug concentration in female CD-1 mouse plasma at 11 mg/kg, po measured after 4 hrs by LC-MS/MS analysis; type: ADME, organism-based; outline: as §1

## COc1cc2nc3n(c(=O)c2cc1Cl)CC[C@H]1[C@H]3CCCN1CC1COC1
[1]
  t1/2: 0.803 h
[2]
  F: 38%
[3]
  Activity: Non-Toxic
[4]
  concentration at 12 h: 13.3 ng/g
[5]
  AUC: 5010 ng·h/mL
[6]
  concentration at 8 h: 18.1 ng/mL
[7]
  concentration at 2 h: 882 ng/mL
[8]
  concentration at 12 h: 2.6 ng/mL
Naegleria fowleri [9]
  MSD: 6.1 days
[10]
  t1/2: 1 h
[11]
  concentration at 4 h: 9090 ng/g
SH-SY5Y
  CC50: 2.3 µM
[12]
  concentration at 8 h: 21.1 ng/mL
[13]
  solubility kinetic at 24 h: 23.9 µM (≈ 9.32 µg/mL)
[14]
  concentration at 4 h: 281 ng/mL
[15]
  concentration at 0.5 h: 2110 ng/mL
[16]
  PPB: 74%
[17]
  concentration at 12 h: 2 ng/mL
[18]
  concentration at 12 h: 10.4 ng/g
Naegleria fowleri [19]
  EC50: 0.012 µM
[20]
  BPR: 4.7
[21]
  concentration at 2 h: 459 ng/mL
Naegleria fowleri [22]
  Activity: inactive
[23]
  selectivity ratio: 192
[24]
  t1/2: 1.1 h
[25]
  t1/2: 1.54 h
[26]
  concentration at 312 h: ~20 µM
[27]
  AUC: 1920 ng·h/mL
[28]
  concentration at 2 h: 3850 ng/mL
[29]
  concentration at 0.5 h: 469 ng/mL
[30]
  Vd: 3.7 L/kg
Naegleria fowleri [31]
  EC50: 0.014 µM
[32]
  concentration at 4 h: 254 ng/mL

Reference: ChEMBL document CHEMBL5608261, “Pharmacophore Establishment and Optimization of Saturated 1,6-Naphthyridine-Fused Quinazolinones that Inhibit Meningoencephalitis-Causing Naegleria fowleri” (J Med Chem, 2024)
